Results: PubChem BioAssay
Inconclusive results are not listed.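 The calls were made as follows, unless noted: active = inhibition over a set limit, the all-compound mean plus 3 SD, in both replicate runs; inconclusive = over that limit in just one replicate run; inactive = at or under that limit in both runs.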

Legend:
[1] = S. cerevisiae growth inhibition in permissive medium (OD615), pilot counter-assay for S. cerevisiae lifespan shortening project, permissive growth control (AID 705;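 active = growth inhibition above 25% in both replicates, a cutoff set 3 SD above the mean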); settings: OD615, 24 h, at 10 µM, stronger effect = higher value
In short: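 System: S. cerevisiae with engineered DeaD lifespan system / Measured by: absorbance (optical density) at 615 nm / Read-out: reduction in yeast growth (OD615) / Times: 4 h cell pre-growth, 24 h exposure at 30 °C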

[2] = S. cerevisiae growth inhibition in restrictive medium, OD615, pilot screen, restrictive growth control, yeast lifespan reduction project (AID 706;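 active = growth inhibition above a set limit, 3 SD over mean compound inhibition, in both replicates, cut at about 43% in these data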;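 also: modified DeaD lifespan yeast strain shifted to restrictive glucose medium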); settings: OD615, 48 h, at 10 µM, stronger effect = higher value
In short: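 System: Engineered S. cerevisiae DeaD strain | Buffer or medium: Glucose-based CSMM-D restrictive medium | Schedule: 4 h pre-incubation, 48 h exposure at 30 °C | Technique: Optical density at 615 nm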

[3] = doxorubicin toxicity protection in MRP-1 cells – H69AR cells, CellTiter-Glo, duplicate, MRP-1 activator project, pilot screen (AID 807;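 active = viability increase at or above a cutoff of the median across tested compounds plus 3 SD, cut at about 8.5% in these data, passing the limit was not always enough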;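 also: compound pretreatment 18-22 h then 72 h combined with doxorubicin; 0% = doxorubicin alone and 100% = vehicle without doxorubicin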); settings: H69AR viability with doxorubicin, CellTiter-Glo luminescence; at 10 µM; stronger effect = higher value
[4] = viability of HCT116 without oncogenic beta-catenin – human colon tumor cells, pilot screen (AID 823;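 active = cell viability at or below a set limit in both duplicate runs, the limit being the all-compound median minus 4 SD, cut at about 23% in these data, passing the limit was not always enough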;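 also: 0% = wells killed by 20 µM Hyamine and 100% = untreated DMSO cell wells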); settings: HCT116 beta-catenin knockout viability, CellTiter-Glo, 60 h; at 10 µM; stronger effect = lower value
[5] = viability of PTEN-null HCT116 cells – cell-based, HCT116 clonal line, CellTiter-Glo, pilot screen (AID 824;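 active = viability at or below 27.92% in each of two runs, the all-compound median minus 4 SD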;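 also: 0% = 20 µM Hyamine control and 100% = vehicle cell control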); settings: HCT116 PTEN-deleted viability, 60 h, at 10 µM, stronger effect = lower value
[6] = RAM pathway blockade in budding yeast – dse1pr::URA3 reporter, 5-FOA selection, pilot screen (AID 869);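 also: 0% = DMSO wells with no growth and 100% = 10 µM 1-NA-PP1 with full growth; RAM network block rescues cells from 5-FOA so hits raise OD615 growth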; settings: S. cerevisiae dse1pr::URA3 5-FOA growth, OD615, 2 d; at 10 µM; stronger effect = higher value; strain carries analog-sensitive mutant Cbk1 kinase
[7] = RAM signaling pathway blockade in yeast – S. cerevisiae, Pdr1DBD-CYC8 efflux-inhibited sensitized strain, primary screen (AID 1298;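 active = RAM network inhibition above 8.4% in each of two replicates, 3 SD over the compound average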;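 also: 0% = DMSO untreated cells without growth and 100% = 10 µM 1-NA-PP1 full growth; higher means more yeast growth rescued from 5-FOA killing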); settings: S. cerevisiae cbk1-as DSE1-URA3 strain, 5-FOA growth OD615, 2 d; at 50 µM; stronger effect = higher value

COc1cccc2c(=O)n(CC(=O)NC3CCCCC3)ccc12
inactive: growth inhibition [1] 0.435% | growth inhibition [2] -6.59% | viability increase [3] -1.27% | viability [4] 103% | viability [5] 90.3% | inhibition [6] 1.58% | RAM network inhibition [7] 4.45%

CC(=O)Nc1nonc1-c1nc2ccccc2n1N(C(C)=O)C(C)=O
inactive: growth inhibition [1] 3.74% | growth inhibition [2] 8.55% | viability increase [3] -2.77% | viability [4] 93.2% | viability [5] 93.5% | inhibition [6] 2.67% | RAM network inhibition [7] 3.63%

COC(=O)c1ccc(NS(=O)(=O)c2ccc3c(c2)oc(=O)n3C)cc1
inactive: growth inhibition [1] -4.12% | growth inhibition [2] -3.33% | viability increase [3] 1.49% | viability [4] 103% | viability [5] 96.4% | inhibition [6] 0.69% | RAM network inhibition [7] 7.21%

O=C(NCCC1=CCCCC1)C1CCCN(S(=O)(=O)c2cccc3cccnc23)C1 (stereo unspecified)
inactive: growth inhibition [1] -14.8% | growth inhibition [2] -12.7% | viability increase [3] -1.42% | viability [4] 89% | viability [5] 80.6% | inhibition [6] 2.14% | RAM network inhibition [7] 5.84%

O=C1CCc2cc(S(=O)(=O)N3CCCC3C(=O)N3CCN(c4ccccc4)CC3)ccc2N1 (stereo unspecified)
inactive: growth inhibition [1] -10.3% | growth inhibition [2] -12.1% | viability increase [3] -3.91% | viability [4] 105% | viability [5] 85% | inhibition [6] 3.67% | RAM network inhibition [7] 4.76%

CN1CCN(S(=O)(=O)c2ccc(-c3ccc(S(=O)(=O)N4CCN(C)CC4)cc3)cc2)CC1
inactive: growth inhibition [1] -23.4% | growth inhibition [2] -19.1% | viability increase [3] 0.84% | viability [4] 96.5% | viability [5] 96.2% | inhibition [6] 0.68% | RAM network inhibition [7] 0.57%

Cc1cc(Nc2ccc(Br)cc2F)n2nc(C)nc2n1
inactive: growth inhibition [1] -19.2% | growth inhibition [2] -14.2% | viability increase [3] -4.07% | viability [4] 88.3% | viability [5] 86% | inhibition [6] 0.87% | RAM network inhibition [7] -0.15%

COc1ccc(C2CC(c3ccc(F)cc3)Nc3nc(N)nn32)cc1OC (stereo unspecified)
inactive: growth inhibition [1] -0.9% | growth inhibition [2] 4.9% | viability increase [3] -0.13% | viability [4] 102% | viability [5] 92.4% | inhibition [6] 1.21% | RAM network inhibition [7] 7.75%

O=C(Nc1ccccc1Cl)N1CCN(c2ccccn2)CC1
inactive: growth inhibition [1] -6.09% | growth inhibition [2] -5.88% | viability increase [3] -0.46% | viability [4] 103% | viability [5] 109% | inhibition [6] 1.91% | RAM network inhibition [7] 4.61%

O=C1CC(N2CCN(C/C=C/c3ccccc3)CC2)C(=O)N1CCc1ccccc1 (stereo unspecified)
inactive: growth inhibition [1] -12.7% | growth inhibition [2] -9.45% | viability increase [3] -0.11% | viability [4] 72.8% | viability [5] 77.6% | inhibition [6] 1.02% | RAM network inhibition [7] 7.71%

CCOc1ccc(C2CC(=O)NC(SC)=C2C#N)cc1 (stereo unspecified)
inactive: growth inhibition [1] -15.8% | growth inhibition [2] -15.5% | viability increase [3] -2.65% | viability [4] 104% | viability [5] 94.9% | inhibition [6] 0.595% | RAM network inhibition [7] 6.38%

COc1ccc(S(=O)(=O)Cc2ccc(C(=O)N3CCN(C4CCCCC4)CC3)o2)cc1
inactive: growth inhibition [1] 8.67% | growth inhibition [2] 7.12% | viability increase [3] -2.58% | viability [4] 78.9% | viability [5] 90% | inhibition [6] 0.75% | RAM network inhibition [7] -1.9%

CCCSc1nc2c(cnn2-c2ccc(F)cc2)c(=O)[nH]1
inactive: growth inhibition [1] -5.3% | growth inhibition [2] -3.29% | viability increase [3] -2.46% | viability [4] 95% | viability [5] 94.7% | inhibition [6] 0.82% | RAM network inhibition [7] 2.71%

COc1cc(C(=O)Nc2cccc(-c3nc4ccccc4o3)c2C)cc(OC)c1OC
inactive: growth inhibition [1] -20.9% | growth inhibition [2] -26.2% | viability increase [3] -2.22% | viability [4] 91.2% | viability [5] 98.7% | inhibition [6] 2.46% | RAM network inhibition [7] 1.35%

CCOc1ccc(N2CC(=O)SC2=S)cc1
inactive: growth inhibition [1] -6.07% | growth inhibition [2] -0.73% | viability increase [3] 1.09% | viability [4] 96.3% | viability [5] 95.9% | inhibition [6] 0.425% | RAM network inhibition [7] 7.05%

O=C1C2=C(SCCS2)C(=O)N1CCCO
inactive: growth inhibition [1] -1.38% | growth inhibition [2] -3.45% | viability increase [3] 0.11% | viability [4] 98.9% | viability [5] 97.9% | inhibition [6] -0.095% | RAM network inhibition [7] 3.67%

Cc1cc(Nc2ccccc2F)n2nc(C)nc2n1
inactive: growth inhibition [1] -13% | growth inhibition [2] -6.23% | viability increase [3] -1.87% | viability [4] 99.2% | viability [5] 99.5% | inhibition [6] 1.95% | RAM network inhibition [7] 0.37%

COC(=O)C1C(=O)CC(C)(O)C(C(=O)OC)C1c1ccc2c(c1)OCO2 (stereo unspecified)
inactive: growth inhibition [1] -10.3% | growth inhibition [2] -17% | viability increase [3] 0.03% | viability [4] 92.3% | viability [5] 98.5% | inhibition [6] 1.74% | RAM network inhibition [7] 0.48%

CC(CNCc1ccc2c(c1)OCO2)NCc1ccc2c(c1)OCO2 (stereo unspecified)
inactive: growth inhibition [1] -14% | growth inhibition [2] -7.7% | viability increase [3] -3.34% | viability [4] 75% | viability [5] 77.2% | inhibition [6] -0.175% | RAM network inhibition [7] 1.32%

O=C1c2ccccc2S(=O)(=O)N1CC(O)COc1ccc(Br)cc1 (stereo unspecified)
inactive: growth inhibition [1] -2.32% | growth inhibition [2] 5.18% | viability increase [3] -0.35% | viability [4] 106% | viability [5] 97.4% | inhibition [6] 1.39% | RAM network inhibition [7] 2.2%

CC(NC(=O)Cn1cc2c(n1)CCCCC2)c1ccccc1 (stereo unspecified)
inactive: growth inhibition [1] -0.875% | growth inhibition [2] 2.88% | viability increase [3] 3.53% | viability [4] 101% | viability [5] 100% | inhibition [6] -0.32% | RAM network inhibition [7] 0.87%

COCCN1C=C(C(=O)OC)C(c2cc(Br)c(OC)c(OC)c2)C(C(=O)OC)=C1
inactive: growth inhibition [1] 1.89% | growth inhibition [2] -0.035% | viability increase [3] -2.7% | viability [4] 80.8% | viability [5] 71.9% | inhibition [6] 2.16% | RAM network inhibition [7] 8.73%

c1ccc2c(c1)nc(N1CCOCC1)c1nnnn12
inactive: growth inhibition [1] -7.82% | growth inhibition [2] -4.7% | viability increase [3] -3.18% | viability [4] 109% | viability [5] 103% | inhibition [6] 1.38% | RAM network inhibition [7] 10.4%
